Measurements taken from ChEMBL document CHEMBL1134680, “Iridals are a novel class of ligands for phorbol ester receptors with modest selectivity for the RasGRP receptor subfamily” (J Med Chem, 2001).

Assays:
[1] = tested on: Panel NCI-60 (60 carcinoma cell lines); assay: Inhibition of cell growth in NCI panel of 60 human carcinoma lines; type: functional
[2] = molecular target: Protein kinase C alpha type (Homo sapiens, UniProt P17252); assay: Binding affinity for PKC alpha (C1b domain)
Outline: (§1)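 Competition of [3H]PDBu (3.0 nM) binding to partially purified PKCα or bacterially expressed MBP/RasGRP3 fusion (human RasGRP3, amylose-bead purified). Buffer: 50 mM Tris-Cl pH 7.4, 2 mg/mL γ-globulins, 0.1 mM Ca2+, 0.1 mg/mL phosphatidylserine. Incubation was 5 min at 37 °C for PKCα and 5 min at 18 °C for RasGRP3. Nonspecific binding was set with 30 μM PDBu. Bound and free were separated by PEG precipitation and counted.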

[3] = molecular target: T1, Ras guanyl-releasing protein 3 (Homo sapiens, UniProt Q8IV61); assay: Binding affinity for RasGPR3, guanine nucleotide exchange factor; outline: as §1
T1 sequence (Q8IV61 whole entry): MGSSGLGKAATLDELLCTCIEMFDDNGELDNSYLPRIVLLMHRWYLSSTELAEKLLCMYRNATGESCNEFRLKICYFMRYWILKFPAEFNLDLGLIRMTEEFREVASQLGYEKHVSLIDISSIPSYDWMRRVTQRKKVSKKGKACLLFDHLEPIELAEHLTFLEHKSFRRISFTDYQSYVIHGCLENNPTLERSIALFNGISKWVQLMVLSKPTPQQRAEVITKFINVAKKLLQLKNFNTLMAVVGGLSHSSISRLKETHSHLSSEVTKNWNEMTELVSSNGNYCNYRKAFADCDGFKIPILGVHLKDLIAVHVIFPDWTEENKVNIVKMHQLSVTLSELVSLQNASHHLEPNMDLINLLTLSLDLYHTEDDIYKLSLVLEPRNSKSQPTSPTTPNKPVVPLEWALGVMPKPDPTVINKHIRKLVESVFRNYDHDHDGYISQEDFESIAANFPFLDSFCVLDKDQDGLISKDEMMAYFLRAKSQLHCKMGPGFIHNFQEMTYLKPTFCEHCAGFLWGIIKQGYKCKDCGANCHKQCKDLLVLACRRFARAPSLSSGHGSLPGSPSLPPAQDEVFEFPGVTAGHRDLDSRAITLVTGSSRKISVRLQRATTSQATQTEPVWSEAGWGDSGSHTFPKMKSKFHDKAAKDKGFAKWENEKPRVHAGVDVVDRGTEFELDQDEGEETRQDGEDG

[4] = molecular target: T1, Ras guanyl-releasing protein 3; assay: Binding affinity for RasGRP, guanine nucleotide exchange factor

Compound	Log 1/GI50 [1]	Ki [2]	Ki [3]	Ki [4]
CCCCC(=O)O[C@@H]1[C@@H](C)[C@@]2(O)[C@@H](C=C(CO)C[C@]3(O)C(=O)C(C)=C[C@@H]23)[C@@H]2C(C)(C)[C@]12OC(=O)CCC	4	–	–	–
C=C(C)[C@@]12OC3(c4ccccc4)O[C@@H]1[C@@H]1[C@@H]4O[C@]4(CO)[C@@H](O)[C@]4(O)C(=O)C(C)=C[C@H]4[C@@]1(O3)[C@H](C)[C@H]2OC(=O)/C=C/C=C/c1ccccc1	5.8	–	–	–
CC(=O)O[C@@]12C[C@@H](C)[C@@]3(O)[C@@H](C=C(CO)C[C@]4(O)C(=O)C(C)=C[C@@H]34)[C@@H]1C2(C)C [PROSTRATIN]	3	–	–	–
C=C(C)[C@]12C[C@@H](C)[C@@]34O[C@](/C=C/C=CCCCCCCCCC)(O[C@@H]1[C@@H]3[C@@H]1O[C@]1(CO)[C@@H](O)[C@]1(O)C(=O)C(C)=C[C@H]14)O2	4.7	–	–	–
C=C(C)[C@@]12C[C@@H](COC(=O)c3ccccc3)[C@@]34OC5(O[C@@H]1[C@@H]3[C@@H]1O[C@]1(CO)[C@@H](O)[C@@]1(O)[C@H]4[C@H]([C@H](C)[C@@H]1OC(=O)c1ccccc1)[C@H](C)CCCCCC[C@H]5O)O2 [GNIDIMACRIN]	4	–	–	–
C=C(/C=C/C=C(/CCC=C(C)C)COC(C)=O)[C@@H]1CC[C@]2([C@H](CCCO)/C(=C(/C)C=O)CC[C@]2(C)O)[C@@H]1O	4.4	83.6 nM	41.7 nM	–
CC1=C[C@H]2[C@@]3(O)[C@H](C)[C@@H](O)[C@]4(O)[C@H]([C@@H]3C=C(CO)C[C@]2(O)C1=O)C4(C)C [PHORBOL]	4.3	–	–	–
CC1=CC[C@H](C)C(C)(C)[C@@H]1/C=C/C(C)=C\CC[C@@]1(CO)[C@H](CCCO)/C(=C(/C)C=O)CC[C@]1(C)O	4.6	75.6 nM	–	15.5 nM
